{"data": "Measured values collected from several papers", "target": "Tyrosine-protein kinase Fyn (FYN, Homo sapiens, UniProt P06241)", "note": "Each line is one published result; the experiments were not run side by side."}
{"Compound": "O=C(NCCCN1CCOCC1)c1ccc(Nc2ncc(Cl)c(-c3ccc(Cl)s3)n2)cc1", "test": "binding, competition with immobilised ligand", "setting": "1 µM", "remaining binding [%]": 100}
{"Compound": "C[C@@H]1CCN(c2nccc(-c3cnn4ncccc34)n2)C1", "test": "binding", "setting": "1 µM", "remaining binding [%]": 88}
{"Compound": "CC(C)CC(=O)N1CCc2nc(-c3ccc(Br)cc3)nc(N(C)Cc3ccccc3)c2C1", "test": "cell-free assay, competition with immobilised ligand", "setting": "0.1 µM", "remaining binding [%]": 100}
{"Compound": "CCN1CCN(Cc2ccc(C(=O)Nc3ccc(C)c(Oc4ccc5c(c4)CC(=O)N5)c3)cc2C(F)(F)F)CC1", "test": "binding, competition with immobilised ligand", "setting": "1 µM", "remaining binding [%]": 90}
{"Compound": "C[C@@H](c1ccc(-n2cnc3c(N)ncnc32)cc1)N1CCc2nn(C)c(Cc3ccccc3)c2C1=O", "test": "binding, competition with immobilised ligand", "setting": "0.1 µM", "remaining binding [%]": 100}
{"Compound": "Nc1ncc2c(n1)-c1c([nH]c3ccc(C#CC4CC4)cc13)CCCC2", "test": "binding, competition with immobilised ligand", "setting": "1 µM", "remaining binding [%]": 100}
{"Compound": "O=C(Nc1c[nH]nc1C(=O)NC1CCNCC1)c1cc(F)cc(F)c1", "test": "binding, competition with immobilised ligand", "setting": "1 µM", "remaining binding [%]": 100}
{"Compound": "NS(=O)(=O)c1cc(NC(=O)C2(c3ccccc3Cl)CC2)ccc1Oc1cccc(Cl)c1", "test": "cell-free assay, competition with immobilised ligand", "setting": "1 µM", "remaining binding [%]": 100}
{"Compound": "CN(CCCC(F)(F)F)c1nccc(-c2cnn3ncccc23)n1", "test": "binding", "setting": "1 µM", "remaining binding [%]": 82}
{"Compound": "COc1cnc(Nc2cccc(S(N)(=O)=O)c2)nc1N1CCN(c2ccccc2)C(=O)C1", "test": "binding, competition with immobilised ligand", "setting": "1 µM", "remaining binding [%]": 100}
{"Compound": "O=C(O)[C@@H]1[C@@H](Cn2nnc3ccccc3c2=O)CC[C@H]1C(=O)c1ccc(OCCC2CCOCC2)cc1", "test": "cell-free assay, competition with immobilised ligand", "setting": "1 µM", "remaining binding [%]": 76}
{"Compound": "CN(C)c1nccc(-c2cnn3ncccc23)n1", "test": "binding", "setting": "1 µM", "remaining binding [%]": 100}
{"Compound": "COc1ncc2cc3ccccc3nc2c1C#N", "test": "cell-free assay, competition with immobilised ligand", "setting": "5 µM", "remaining binding [%]": 100}
{"Compound": "Cc1cnc(Nc2ccc(C(=O)N3CCC(N4CCCC4)CC3)cc2)nc1-c1cc2ccccc2s1", "test": "binding, competition with immobilised ligand", "setting": "1 µM", "remaining binding [%]": 78}
{"Compound": "CN(c1nccc(-c2cnn3ncccc23)n1)C1CC1", "test": "binding", "setting": "1 µM", "remaining binding [%]": 85}
{"Compound": "Cn1cc(Cl)c2c(Oc3c(F)cc(Nc4cc(Cl)nc(N)n4)cc3F)ccnc21", "test": "cell-free assay, competition with immobilised ligand", "setting": "0.1 µM", "remaining binding [%]": 80}
{"Compound": "N[C@@H]1CCN(c2nccc(-c3cnn4ncccc34)n2)C1", "test": "binding", "setting": "1 µM", "remaining binding [%]": 100}
{"Compound": "C[C@H](c1ccc(F)cc1)N(Cc1cccc(C(=O)O)c1)C(=O)c1cnc2ccccc2c1", "test": "cell-free assay, competition with immobilised ligand", "setting": "1 µM", "remaining binding [%]": 63}
{"Compound": "O=C(c1ccc(Nc2ncc(Cl)c(-c3ccc(Cl)s3)n2)cc1)N1CCC(N2CCCC2)CC1", "test": "binding, competition with immobilised ligand", "setting": "1 µM", "remaining binding [%]": 100}
{"Compound": "c1cnn2ncc(-c3ccnc(N4CCC45COC5)n3)c2c1", "test": "binding", "setting": "1 µM", "remaining binding [%]": 79}
{"Compound": "CN(C)CC#Cc1ccc(OCCCc2sc(N3CCc4cccc(C(=O)Nc5nc6ccccc6s5)c4C3)nc2C(=O)O)c(F)c1", "test": "cell-free assay, competition with immobilised ligand", "setting": "1 µM", "remaining binding [%]": 96}
